Bioassay records deposited in PubChem BioAssay by The Scripps Research Institute Molecular Screening Center.
Compounds with a hit are over-represented: about 1.8% of the library has one in this group of screens.
Tn6 DDE FP = disrupts Tn6 cyclic peptide binding to fibrin D-Dimer-E complex; P02675; AID 720509; Fibrin DD(E) TRITC-Tn6 fluorescence polarization displacement; hit rate 0.21% among 370,000; inhibition, % at 8.3 µM;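 active = inhibition above a per-campaign cutoff: mean of compounds within control limits plus 3 SD, cut at about 15% in these data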;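 also: 0% = median of all compound wells on the plate and 100% = blocking peptide control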
DDE Tn7 FP inh = inhibitors of Tn7 peptide binding to human fibrin DD(E) | P02675 | FP displacement of FITC-Tn7 peptide from fibrin DD(E); 0% = median of compound wells per plate | inhibition, % at 8.3 µM | hit rate 0.13% among 370,000 | AID 720508;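 active = inhibition above the mean of compounds falling within the control limits plus 3 SD of them, cut at about 14% in these data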;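 also: 0% = plate median of compound wells and 100% = 10 µM Aha-Tn7 peptide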
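Assay system: human fibrin DD(E). Input: DD(E) 2 µM final. Medium: Tris buffer with calcium and detergent, pH 7.8. Compound dosing: single point at 8.3 µM. Timing: 10 min plus 3 h, room temperature. Technique: fluorescence polarization of the labelled Tn7 tracer. Read-out: percent inhibition. Replicates: singlicate testing.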
ABHD4 inh = inhibits mouse alpha/beta hydrolase domain 4; Q8VD66; purified mABHD4, FP-Rh probe fluorescence polarization; inhibition, % at 8.92 µM; hit rate 0.54% among 370,000; AID 720543;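 active = inhibition exceeding the mean over every tested compound plus 3 SD, cut at about 30% in these data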;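 also: 0% = plate median of compound wells and 100% = S159A mutant with DMSO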
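Assay system: mouse ABHD4 enzyme, wild type / Also added: fluorescent activity-based probe FP-Rh / Doses: single nominal dose of 8.92 µM, 0.89% DMSO final / Timing: 45 min compound pre-incubation plus 60 min probe step, 25 °C / Signal: FP readout, ex 525 nm / em 598 nm / Control set: S159A mutant/DMSO as 100%, compound-well median as 0%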
TCR CD3 inh = human TCR-CD3 binding inhibition. TAMRA-labeled TCR probe fluorescence, biochemical. inhibition, % at 9.4 µM. hit rate 0.37% among 360,000; in the data active = inhibition above about 19%;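 also: recombinant mutant TCR 2C K166C tagged with TAMRA read by polarization; 0% = receptor in buffer alone and 100% = receptor with positive control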
SIAE inh = human SIAE inhibition, primary screen. SIAE FP-Rh probe binding, fluorescence polarization. inhibition, % at 9.66 µM. hit rate 0.69% among 370,000. AID 1053197;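 active = inhibition above a cutoff: mean of compounds within the control limits plus 3 SD of those, cut at about 17% in these data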;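 also: 0% = plate median of compound wells and 100% = probe without SIAE protein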
Target sequence (Q9HAT2 whole entry, looked up): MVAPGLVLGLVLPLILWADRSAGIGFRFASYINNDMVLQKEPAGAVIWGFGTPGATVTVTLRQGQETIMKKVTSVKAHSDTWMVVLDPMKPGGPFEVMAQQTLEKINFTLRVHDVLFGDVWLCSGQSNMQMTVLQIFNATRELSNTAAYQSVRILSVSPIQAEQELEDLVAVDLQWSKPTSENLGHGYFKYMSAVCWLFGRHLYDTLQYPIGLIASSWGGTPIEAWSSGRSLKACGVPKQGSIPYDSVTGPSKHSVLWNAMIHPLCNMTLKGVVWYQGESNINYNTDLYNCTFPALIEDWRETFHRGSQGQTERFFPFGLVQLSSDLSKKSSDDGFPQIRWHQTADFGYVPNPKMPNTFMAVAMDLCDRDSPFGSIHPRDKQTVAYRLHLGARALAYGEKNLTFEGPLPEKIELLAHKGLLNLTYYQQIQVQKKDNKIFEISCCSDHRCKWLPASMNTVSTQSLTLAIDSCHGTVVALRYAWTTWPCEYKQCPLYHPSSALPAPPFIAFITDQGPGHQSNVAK
HTRA1 inhibitor = HTRA1 (human) protease inhibition. Q92743. recombinant HTRA1, FP-rhodamine activity-based probe, fluorescence polarization. inhibition, % at 5.96 µM. hit rate 0.5% among 340,000. AID 504803; in the data active = inhibition above about 36%;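 also: 0% = enzyme with DMSO and 100% = wells lacking enzyme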
mABHD4 conf = ABHD4 (mouse) inhibition, FP confirmation; shares compounds with ABHD4 inh; hit rate 55% among 1,800; inhibition, % at 8.92 µM; purified mABHD4, FP-Rh probe fluorescence polarization; AID 720658;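 active = mean inhibition across replicates above the hit cutoff set in the primary screen, cut at about 30% in these data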;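 also: 0% = wild-type ABHD4 with DMSO and 100% = catalytically dead S159A mutant with DMSO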
* = called active by the depositor; . = no result shown.

SMILES	Tn6 DDE FP	DDE Tn7 FP inh	ABHD4 inh	TCR CD3 inh	SIAE inh	HTRA1 inhibitor	mABHD4 conf
CC/C(C)=N/Nc1nc2c(c(=O)[nH]c(=O)n2C)n1Cc1ccccc1	2.5	-3.2	34.3*	8.8	-3.8	11.3	18.4
Cc1ccccc1C(=O)Oc1cccc2c(O)cccc12	5.5	4.2	-9.6	1.3	12.7	-6.2	.
Cc1csc(N=Cc2ccc([N+](=O)[O-])o2)n1	4.0	-3.9	29.7*	9.1	16.2	32.4	13.8
CCCCCc1ccc(OCCCC[n+]2ccc(C)cc2)c(CCCCC)c1	1.6	-3.0	30.1*	7.4	6.5	23.9	35.5*
Cc1ccc(C)c(OCC(O)CNC2CCCC2)c1 (configuration not stated)	5.5	6.2	38.5*	0.3	-11.8	3.8	-3.7
CN(C)c1ccc(N=Nc2ccccc2C(=O)OCC(=O)NCC2CCCCC2)cc1	-8.6	-7.2	42.1*	0.0	12.7	31.2	40.3*
O=C(CCc1ccccc1)N[C@H]1[C@H](OC(=O)c2cnccn2)CCC[C@]12C(=O)N(Cc1ccccc1)c1ccccc12	-2.5	11.7	-7.7	.	0.8	.	.
Oc1ccccc1C=NN1CCN(Cc2ccccc2)CC1	-8.7	4.6	-1.9	.	4.8	.	.
O=C(OC12CCCN(C1)/C(=C/c1ccccc1)C2)c1ccccc1 (configuration not stated)	-7.8	-9.9	5.3	.	-0.3	.	.
Cc1ccc(C2CC(c3cccs3)=NN2C(=O)CSc2nc3ccccc3o2)cc1 (configuration not stated)	-7.8	3.6	-24.9	0.1	-2.6	-41.6	.
O=C(O)C1C2C=CC(C2)C1C(=O)NCc1cccc(Cl)c1 (configuration not stated)	3.9	0.9	-0.6	-4.2	-3.3	1.0	.
COc1ccccc1N1CCN(C(=O)c2cc3c(C)nn(-c4ccccc4)c3s2)CC1	-8.6	3.3	-3.9	.	-2.6	.	.
COc1ccc(CN(C(=O)Cc2c[nH]c3ccccc23)C(C(=O)NC2CCCCC2)c2ccc(C)o2)cc1 (configuration not stated)	0.7	0.6	-11.4	4.1	-0.7	-37.8	.
COc1ccc(Nc2nc(NC(C)(C)C)nc(N3CCCC3)n2)c(OC)c1	-7.4	-3.6	34.0*	0.2	14.2	5.5	48.4*
CCCCNc1c(-c2ccc(Sc3ccc(OC)cc3)cc2)nc2cc(C)ccn12	-8.7	-0.4	38.9*	-3.6	15.5	16.6	38.8*
O=c1oc2ccccc2nc1/C=C(O)/C=C\c1ccccc1	0.2	-4.6	32.8*	2.8	3.6	8.9	8.7
C/C(=N\Nc1nc2ccccc2[nH]1)c1ccccn1	4.7	-0.2	36.0*	-1.1	3.6	27.1	21.3
COc1ccc2[nH]c3c(c2c1)CCN[C@]31C(=O)N(Cc2cn(Cc3ccccc3)nn2)c2ccc(F)cc21	2.2	-1.3	7.8	.	3.2	.	.
Cc1ccc(CN2C(=O)N/C(=C\c3ccc(-c4ccc(C(=O)O)cc4C)o3)C2=O)cc1	6.2	-7.9	42.9*	6.4	-0.1	5.2	39.7*
Cc1[nH]n(-c2ccccc2)c(=O)c1C(c1ccccc1[N+](=O)[O-])C(C#N)C#N (configuration not stated)	-2.0	-6.2	41.9*	3.5	13.8	13.6	37.6*
O=C(CCc1nc2ccccc2c(=O)[nH]1)Nc1nc(-c2cccs2)cs1	2.2	6.0	-24.9	-4.0	-8.8	-10.5	.
O=C(NNC(=O)c1ccncc1)Nc1ccc(Br)cc1	1.2	6.6	3.9	-2.6	4.2	-1.3	.
NNc1nc2ccc(F)cc2s1	5.5	-0.3	42.2*	6.5	11.4	30.3	26.0
Cc1ccc(C(=O)O)cc1-c1ccc(/C=C2/NC(=O)N(c3ccccc3)C2=O)o1	5.9	4.4	46.4*	10.4	-0.7	-5.4	30.2*
COc1cc(CNc2ccc3[nH]c(=O)[nH]c3c2)cc(Cl)c1OCC(=O)NC(C)(C)C	8.7	-2.3	40.0*	5.8	4.7	12.9	35.7*
COC(=O)[C@]1(CNC(=O)C(C)(C)C)CC(=O)N(C)[C@@H]1c1ccccc1	3.5	-11.3	0.3	.	-1.4	.	.
O=C(O)CC(C(=O)O)N1C(=O)/C(=C/C=C/c2ccco2)SC1=S (configuration not stated)	-2.2	8.7	34.8*	3.4	-8.2	22.0	3.0
